In ChEMBL document CHEMBL1150419, “Structure-activity relationships of a peptide inhibitor of the human FcRn:human IgG interaction” (Bioorg Med Chem, 2008) one finds IC50 data, which are given here for 21 molecules.

Square brackets hold non-standard residues; d marks the D form. Peptide text beside a SMILES is read from it. Dap = NC[C@H](N)C(=O)O

This experiment concerns the target IgG receptor FcRn large subunit p51 (Homo sapiens, UniProt P55899). The experiment can be described thus: Inhibition of human IgG binding to soluble human FcRn by ELISA. The gist of the method:
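Biotinylated soluble human FcRn immobilized on neutravidin plates, incubated with hIgG (3 nM, constant) and peptide at varying concentrations for 2 h at 37 °C. After washing, bound hIgG detected with peroxidase-conjugated hIgG-specific Fab fragments.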

IgG receptor FcRn large subunit p51, sequence (P55899 whole entry, the tested form may be a part): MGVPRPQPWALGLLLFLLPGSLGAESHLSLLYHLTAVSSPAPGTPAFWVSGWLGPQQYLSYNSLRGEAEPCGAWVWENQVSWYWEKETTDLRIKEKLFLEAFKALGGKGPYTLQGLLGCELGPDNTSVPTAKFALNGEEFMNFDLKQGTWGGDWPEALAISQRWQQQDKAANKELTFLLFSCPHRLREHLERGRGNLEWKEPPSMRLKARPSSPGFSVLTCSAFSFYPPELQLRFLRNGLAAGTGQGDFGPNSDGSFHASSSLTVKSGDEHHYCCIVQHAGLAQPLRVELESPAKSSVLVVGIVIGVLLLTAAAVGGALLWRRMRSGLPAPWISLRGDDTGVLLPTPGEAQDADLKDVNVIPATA

`CC(C)C[C@H](NC(=O)CNC(=O)CNC(=O)[C@H](Cc1ccccc1)NC(=O)[C@H](Cc1cnc[nH]1)NC(=O)CNC(=O)[C@@H](NC(=O)[C@H](CCCN)NC(=O)[C@H](Cc1ccccc1)NC(=O)[C@H](CCCNC(=N)N)NC(=O)[C@@H](N)CCC(N)=O)[C@@H](C)O)C(=O)N[C@@H](Cc1ccc(O)cc1)C(=O)N1CCC[C@H]1C(=O)N[C@@H](CC(=O)O)C(=O)N[C@@H](CC(N)=O)C(=O)NCC(=O)N1CCC[C@H]1C(=O)O` showed an IC50 of 120 µM.

Turning to `CC(C)C[C@H](NC(=O)CNC(=O)CNC(=O)[C@H](Cc1ccccc1)NC(=O)[C@H](Cc1cnc[nH]1)NC(=O)CNC(=O)[C@@H](NC(=O)[C@H](CC(=O)O)NC(=O)[C@H](Cc1ccccc1)NC(=O)[C@H](CCCN=C(N)N)NC(=O)[C@@H](N)CCC(N)=O)[C@@H](C)O)C(=O)N[C@@H](Cc1ccc(O)cc1)C(=O)N1CCC[C@H]1C(=O)N[C@@H](CN)C(=O)N[C@@H](CC(N)=O)C(=O)NCC(=O)N1CCC[C@H]1C(=O)O`, the IC50 came out at 32 µM.

`CC(C)C[C@H](NC(=O)CN(C)C(=O)CNC(=O)[C@H](Cc1ccccc1)NC(=O)[C@H](Cc1cnc[nH]1)NC(=O)CNC(=O)[C@@H](NC(=O)[C@@H](NC(=O)[C@H](Cc1ccccc1)NC(=O)[C@H](CCCN=C(N)N)NC(=O)[C@@H](N)CCC(N)=O)C(C)(C)S)[C@@H](C)O)C(=O)N[C@@H](Cc1ccc(O)cc1)C(=O)N1CCC[C@H]1C(=O)N[C@@H](CS)C(=O)N[C@@H](CC(N)=O)C(=O)NCC(=O)N1CCC[C@H]1C(=O)O`: the half-maximal inhibitory concentration (IC50) is 0.9 µM.

`CC(C)C[C@@H](C(=O)N[C@@H](Cc1ccc(O)cc1)C(=O)N1CCC[C@H]1C(=O)N[C@@H](C)C(=O)O)N(C)C(=O)CN(C)C(=O)CNC(=O)[C@H](Cc1ccccc1)NC(=O)[C@H](Cc1cnc[nH]1)NC(=O)CNC(=O)[C@@H](NC(=O)[C@@H](NC(=O)[C@H](Cc1ccccc1)NC(=O)[C@@H](N)CCCNC(=N)N)C(C)C)[C@@H](C)O` yielded an IC50 of 37 µM.

Molecule `CC(C)C[C@H](NC(=O)CNC(=O)CNC(=O)[C@H](Cc1ccccc1)NC(=O)[C@H](Cc1cnc[nH]1)NC(=O)CNC(=O)[C@@H](NC(=O)[C@H](CN)NC(=O)[C@H](Cc1ccccc1)NC(=O)[C@H](CCCN=C(N)N)NC(=O)[C@@H](N)CCC(N)=O)[C@@H](C)O)C(=O)N[C@@H](Cc1ccc(O)cc1)C(=O)N1CCC[C@H]1C(=O)N[C@@H](CCC(=O)O)C(=O)N[C@@H](CC(N)=O)C(=O)NCC(=O)N1CCC[C@H]1C(=O)O` (H-QRF[Dap]TGHFGGLYPENGP-OH) gave an IC50 of over 125 µM.

The molecule `CC(C)C[C@@H](C(=O)N[C@@H](Cc1ccc(O)cc1)C(=O)N1CCC[C@H]1C(=O)N[C@@H](CS)C(=O)O)N1CC[C@H](NC(=O)CNC(=O)[C@H](Cc2ccccc2)NC(=O)[C@H](Cc2cnc[nH]2)NC(=O)CNC(=O)[C@@H](NC(=O)[C@@H](NC(=O)[C@H](Cc2ccccc2)NC(=O)[C@@H](N)CCCNC(=N)N)C(C)(C)S)[C@@H](C)O)C1=O` yielded an IC50 of 19 µM.

Molecule `CC[C@H](C)[C@@H](NC(=O)CNC(=O)[C@H](Cc1ccccc1)NC(=O)[C@H](Cc1cnc[nH]1)NC(=O)CNC(=O)[C@@H](NC(=O)[C@@H](NC(=O)[C@H](Cc1ccccc1)NC(=O)[C@H](CCCNC(=N)N)NC(=O)[C@@H](N)CCC(N)=O)C(C)(C)S)[C@@H](C)O)C(=O)N[C@@H](CC(C)C)C(=O)N[C@@H](Cc1ccc(O)cc1)C(=O)N1CCC[C@H]1C(=O)N[C@@H](CS)C(=O)N[C@@H](CC(N)=O)C(=O)NCC(=O)N1CCC[C@H]1C(=O)O` had an IC50 of 18 µM.

`CC(C)C[C@H](NC(=O)[C@H]1CCCN1C(=O)[C@@H](C)NC(=O)[C@H](Cc1ccccc1)NC(=O)[C@H](Cc1cnc[nH]1)NC(=O)CNC(=O)[C@@H](NC(=O)[C@@H](NC(=O)[C@H](Cc1ccccc1)NC(=O)[C@H](CCCN=C(N)N)NC(=O)[C@@H](N)CCC(N)=O)C(C)(C)S)[C@@H](C)O)C(=O)N[C@@H](Cc1ccc(O)cc1)C(=O)N1CCC[C@H]1C(=O)N[C@@H](CS)C(=O)N[C@@H](CC(N)=O)C(=O)NCC(=O)N1CCC[C@H]1C(=O)O`: the IC50 was determined as 3.7 µM.

Molecule `CC(C)C[C@H](NC(=O)CNC(=O)CNC(=O)[C@H](Cc1ccccc1)NC(=O)[C@H](Cc1cnc[nH]1)NC(=O)CNC(=O)[C@@H](NC(=O)[C@@H](NC(=O)[C@H](Cc1ccccc1)NC(=O)[C@H](CCCN=C(N)N)NC(=O)[C@@H](N)CCC(N)=O)C(C)(C)S)[C@@H](C)O)C(=O)N[C@@H](Cc1ccc(F)cc1)C(=O)N1CCC[C@H]1C(=O)N[C@@H](CS)C(=O)N[C@@H](CC(N)=O)C(=O)NCC(=O)N1CCC[C@H]1C(=O)O` returned an IC50 of 26 µM.

The molecule `CC(C)C[C@H](NC(=O)CNC(=O)CNC(=O)[C@H](Cc1ccccc1)NC(=O)[C@H](Cc1cnc[nH]1)NC(=O)CNC(=O)[C@@H](NC(=O)[C@H](CN)NC(=O)[C@H](Cc1ccccc1)NC(=O)[C@H](CCCNC(=N)N)NC(=O)[C@@H](N)CCC(N)=O)[C@@H](C)O)C(=O)N[C@@H](Cc1ccc(O)cc1)C(=O)N1CCC[C@H]1C(=O)N[C@@H](CC(=O)O)C(=O)N[C@@H](CC(N)=O)C(=O)NCC(=O)N1CCC[C@H]1C(=O)O` returned an IC50 of 120 µM.

As for `CC(C)C[C@H](NC(=O)c1ccc(CNC(=O)[C@H](Cc2ccccc2)NC(=O)[C@H](Cc2cnc[nH]2)NC(=O)CNC(=O)[C@@H](NC(=O)[C@@H](NC(=O)[C@H](Cc2ccccc2)NC(=O)[C@@H](N)CCCNC(=N)N)C(C)(C)S)[C@@H](C)O)cc1)C(=O)N[C@@H](Cc1ccc(O)cc1)C(=O)N1CCC[C@H]1C(=O)N[C@@H](CS)C(=O)O`, the concentration for half-maximal inhibition (IC50) is over 125 µM.

For `CC(C)C[C@H](NC(=O)[C@@H](C)NC(=O)[C@@H](Cc1ccccc1)NC(=O)[C@H](Cc1ccccc1)NC(=O)[C@H](Cc1cnc[nH]1)NC(=O)CNC(=O)[C@@H](NC(=O)[C@@H](NC(=O)[C@H](Cc1ccccc1)NC(=O)[C@H](CCCNC(=N)N)NC(=O)[C@@H](N)CCC(N)=O)C(C)(C)S)[C@@H](C)O)C(=O)N[C@@H](Cc1ccc(O)cc1)C(=O)N1CCC[C@H]1C(=O)N[C@@H](CS)C(=O)N[C@@H](CC(N)=O)C(=O)NCC(=O)N1CCC[C@H]1C(=O)O`, the half-inhibitory concentration (IC50) is 4.3 µM.

As for `CC(C)C[C@H](NC(=O)CNC(=O)CNC(=O)[C@H](Cc1ccccc1)NC(=O)[C@H](Cc1cnc[nH]1)N(C)C(=O)CNC(=O)[C@@H](NC(=O)[C@@H](NC(=O)[C@H](Cc1ccccc1)NC(=O)[C@@H](N)CCCN=C(N)N)C(C)(C)S)[C@@H](C)O)C(=O)N[C@@H](Cc1ccc(O)cc1)C(=O)N1CCC[C@H]1C(=O)N[C@@H](CS)C(=O)O`, the IC50 is over 250 µM.

In turn, `CC(C)C[C@H](NC(=O)CNC(=O)CNC(=O)[C@H](Cc1ccccc1)NC(=O)[C@H](Cc1cnc[nH]1)NC(=O)CNC(=O)[C@@H](NC(=O)[C@H](CCCN)NC(=O)[C@H](Cc1ccccc1)NC(=O)[C@H](CCCNC(=N)N)NC(=O)[C@@H](N)CCC(N)=O)[C@@H](C)O)C(=O)N[C@@H](Cc1ccc(O)cc1)C(=O)N1CCC[C@H]1C(=O)N[C@@H](CCC(=O)O)C(=O)N[C@@H](CC(N)=O)C(=O)NCC(=O)N1CCC[C@H]1C(=O)O` came in with a half-inhibitory concentration (IC50) of 30 µM.

Molecule `CC(C)C[C@H](NC(=O)Cc1cccc(NC(=O)[C@H](Cc2ccccc2)NC(=O)[C@H](Cc2cnc[nH]2)NC(=O)CNC(=O)[C@@H](NC(=O)[C@@H](NC(=O)[C@H](Cc2ccccc2)NC(=O)[C@@H](N)CCCN=C(N)N)C(C)(C)S)[C@@H](C)O)c1)C(=O)N[C@@H](Cc1ccc(O)cc1)C(=O)N1CCC[C@H]1C(=O)N[C@@H](CS)C(=O)O` registered an IC50 of 14 µM.

In turn, `CC(C)C[C@H](NC(=O)CNC(=O)CNC(=O)[C@H](Cc1ccccc1)NC(=O)[C@H](Cc1cnc[nH]1)NC(=O)CNC(=O)[C@@H](NC(=O)[C@H](NC(=O)[C@@H](Cc1ccccc1)NC(=O)[C@H](CCCN=C(N)N)NC(=O)[C@@H](N)CCC(N)=O)C(C)(C)S)[C@@H](C)O)C(=O)N[C@@H](Cc1ccc(O)cc1)C(=O)N1CCC[C@H]1C(=O)N[C@H](CS)C(=O)N[C@@H](CC(N)=O)C(=O)NCC(=O)N1CCC[C@H]1C(=O)O` displayed an IC50 of 11.4 µM.

Turning to `CC(C)C[C@H](NC(=O)[C@@H](C)NC(=O)CNC(=O)[C@H](Cc1ccccc1)NC(=O)[C@H](Cc1cnc[nH]1)NC(=O)CNC(=O)[C@@H](NC(=O)[C@H](CS)NC(=O)[C@H](Cc1ccccc1)NC(=O)[C@H](CCCN=C(N)N)NC(=O)[C@@H](N)CCC(N)=O)[C@@H](C)O)C(=O)N[C@@H](Cc1ccc(O)cc1)C(=O)N1CCC[C@H]1C(=O)N[C@@H](CS)C(=O)N[C@@H](CC(N)=O)C(=O)NCC(=O)N1CCC[C@H]1C(=O)O`, the half-inhibitory concentration (IC50) was 57 µM.

Regarding `CC(C)C[C@H](NC(=O)CNC(=O)CNC(=O)[C@H](Cc1ccccc1)NC(=O)[C@H](Cc1cnc[nH]1)NC(=O)CNC(=O)[C@@H](NC(=O)[C@@H](NC(=O)[C@H](Cc1ccccc1)NC(=O)[C@H](CCCNC(=N)N)NC(=O)[C@@H](N)CCC(N)=O)C(C)(C)S)[C@@H](C)O)C(=O)N[C@@H](Cc1ccc(O)cc1)C(=O)N1CCC[C@H]1C(=O)N[C@@H](CCS)C(=O)N[C@@H](CC(N)=O)C(=O)NCC(=O)N1CCC[C@H]1C(=O)O`, the 50% inhibitory concentration (IC50) worked out at 2 µM.

As to `CC(C)C[C@H](NC(=O)[C@H]1CS[C@@H]2CC[C@@H](NC(=O)[C@H](Cc3ccccc3)NC(=O)[C@H](Cc3cnc[nH]3)NC(=O)CNC(=O)[C@@H](NC(=O)[C@H](NC(=O)[C@H](Cc3ccccc3)NC(=O)[C@@H](N)CCCN=C(N)N)C(C)(C)S)[C@@H](C)O)C(=O)N12)C(=O)N[C@@H](Cc1ccc(O)cc1)C(=O)N1CCC[C@H]1C(=O)N[C@@H](CS)C(=O)O`, the concentration for half-maximal inhibition (IC50) amounted to 2.2 µM.

Regarding `CC(C)C[C@@H](C(=O)N[C@@H](Cc1ccc(O)cc1)C(=O)N1CCC[C@H]1C(=O)N[C@@H](CS)C(=O)O)N(C)C(=O)CN(C)C(=O)CNC(=O)[C@H](Cc1ccccc1)NC(=O)[C@H](Cc1c[nH]nn1)NC(=O)CNC(=O)[C@@H](NC(=O)[C@@H](NC(=O)[C@H](Cc1ccccc1)NC(=O)[C@@H](N)CCCNC(=N)N)C(C)(C)S)[C@@H](C)O`, the concentration for half-maximal inhibition (IC50) was determined as 5.7 µM.

For `CC(C)C[C@H](NC(=O)c1cccc(CNC(=O)[C@H](Cc2ccccc2)NC(=O)[C@H](Cc2cnc[nH]2)NC(=O)CNC(=O)[C@@H](NC(=O)[C@@H](NC(=O)[C@H](Cc2ccccc2)NC(=O)[C@@H](N)CCCN=C(N)N)C(C)(C)S)[C@@H](C)O)c1)C(=O)N[C@@H](Cc1ccc(O)cc1)C(=O)N1CCC[C@H]1C(=O)N[C@@H](CS)C(=O)O`, the IC50 came out at 57 µM.
